From ChEMBL document CHEMBL1140214, “Antitumor activity of new substituted 3-(5-imidazo[2,1-b]thiazolylmethylene)-2-indolinones and 3-(5-imidazo[2,1-b]thiadiazolylmethylene)-2-indolinones: selectivity against colon tumor cells and effect on cell cycle-related events” (2008)

Experiments:
[1] = Antitumor activity against human CNS cancer cells after 48 hrs by SRB assay; assay type: functional, Cancer cell lines; details: for TGI: read-out: pTGI (converted)
Summary of the method: (§1)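 NCI 60-cell panel two-stage screen: a single-dose pass at 10^-5 M, then five-dose testing for active compounds. Compounds were dissolved in DMSO and tested at five 10-fold dilutions, the highest 10^-4 M (10^-3 M in some cases). Results are given as the negative log molar concentration at three end points: pGI50, pTGI (total growth inhibition) and pLC50. Means are panel-subtype averages.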

[2] = Antitumor activity against human prostate cancer cells after 48 hrs by SRB assay; assay type: functional, Cancer cell lines; details: for GI50 / TGI / LC50: Homo sapiens, Cancer cell lines, 48 h; for TGI: read-out: pTGI (converted); summary of the method: as §1
NSCLC = experiment: Antitumor activity against human NSCLC cells after 48 hrs by SRB assay; assay type: functional; details: for GI50 / TGI / LC50: Homo sapiens, NSCLC, 48 h; for TGI: read-out: pTGI (converted); summary of the method: as §1
[3] = Antitumor activity against human renal cancer cells after 48 hrs by SRB assay; assay type: functional, Cancer cell lines; details: for GI50 / TGI / LC50 (concentration killing 50% of cells): Homo sapiens, Cancer cell lines, 48 h; for TGI: read-out: pTGI (converted); summary of the method: as §1
[4] = Antitumor activity against human Colon cancer cells after 48 hrs by SRB assay; assay type: functional, Cancer cell lines; details: for TGI: read-out: pTGI (converted); summary of the method: as §1
[5] = Antitumor activity against human Breast cancer cells after 48 hrs by SRB assay; assay type: functional, Cancer cell lines; details: for GI50 / TGI / LC50: Homo sapiens, Cancer cell lines, 48 h; for TGI: read-out: pTGI (converted); summary of the method: as §1
Melanoma cell = experiment: Antitumor activity against human Melanoma cells after 48 hrs by SRB assay; assay type: functional; details: for TGI: read-out: pTGI (converted); for CC50: read-out: pLC50 (the source's name) (converted); summary of the method: as §1
Leukemia cell = experiment: Antitumor activity against human Leukemia cells after 48 hrs by SRB assay; assay type: functional; details: for TGI: read-out: pTGI (converted); summary of the method: as §1
[6] = Antitumor activity against human ovarian cancer cells after 48 hrs by SRB assay; assay type: functional, Cancer cell lines; details: for GI50 / TGI / LC50 (concentration killing 50% of cells): Homo sapiens, Cancer cell lines, 48 h; for TGI: read-out: pTGI (converted); summary of the method: as §1
[7] = Homo sapiens, Cancer cell lines, 48 h, read-out: pGI50 (converted)
[8] = Homo sapiens, Cancer cell lines, 48 h
[9] = Homo sapiens, Melanoma cell, 48 h, read-out: pGI50 (converted)
[10] = Homo sapiens, Melanoma cell, 48 h
[11] = Homo sapiens, Leukemia cell, 48 h

SMILES: Cc1cn2c(/C=C3/C(=O)Nc4ccc(F)cc43)c(C)nc2s1
- GI50 [1]: 6.03 µM
- GI50 [1, 7]: 6.03 µM
- TGI [1, 8]: 33.1 µM
- GI [2]: 9.55 µM
- GI50 [2]: 9.55 µM
- TGI [2]: 40.7 µM
- GI (NSCLC): 8.13 µM
- GI50 (NSCLC): 8.13 µM
- TGI (NSCLC): 42.7 µM
- GI [3]: 11.48 µM
- GI50 [3]: 11.5 µM
- TGI [3]: 40.7 µM
- GI [4]: 2.4 µM
- GI50 [4, 8]: 2.4 µM
- TGI [4, 8]: 40.7 µM
- GI [5]: 4.47 µM
- GI50 [5]: 4.47 µM
- TGI [5]: 23.4 µM
- GI50 (Melanoma cell): 6.31 µM
- GI50 (Melanoma cell; [9]): 6.31 µM
- TGI (Melanoma cell; [10]): 35.5 µM
- GI (Leukemia cell): 4.57 µM
- GI50 (Leukemia cell; [11]): 4.57 µM
- TGI (Leukemia cell; [11]): 23.4 µM
- GI [6]: 7.24 µM
- GI50 [6]: 7.24 µM
- TGI [6]: 44.7 µM

SMILES: Cc1cn2c(/C=C3/C(=O)Nc4ccccc43)c(-c3ccc(Cl)cc3)nc2s1
- GI50 [1]: 6.76 µM
- LC50 [1, 8]: 30.2 µM
- GI50 [1, 7]: 6.76 µM
- TGI [1, 8]: 15.1 µM
- GI [2]: 9.77 µM
- GI50 [2]: 9.77 µM
- LC50 [2]: 28.8 µM
- TGI [2]: 17 µM
- GI (NSCLC): 8.13 µM
- GI50 (NSCLC): 8.13 µM
- LC50 (NSCLC): 38 µM
- TGI (NSCLC): 17.8 µM
- GI [3]: 3.31 µM
- GI50 [3]: 3.31 µM
- LC50 (concentration killing 50% of cells) [3]: 33.1 µM
- TGI [3]: 18.6 µM
- GI [4]: 10.23 µM
- GI50 [4, 8]: 10.2 µM
- LC50 (50% lethal concentration) [4, 8]: 38.9 µM
- TGI [4, 8]: 21.4 µM
- GI [5]: 6.46 µM
- GI50 [5]: 6.46 µM
- LC50 [5]: 35.5 µM
- TGI [5]: 17.8 µM
- GI50 (Melanoma cell): 9.55 µM
- GI50 (Melanoma cell; [9]): 9.55 µM
- CC50 (Melanoma cell; [10]): 32.4 µM
- TGI (Melanoma cell; [10]): 19.1 µM
- GI (Leukemia cell): 18.2 µM
- GI50 (Leukemia cell; [11]): 18.2 µM
- TGI (Leukemia cell; [11]): 44.7 µM
- GI [6]: 10 µM
- GI50 [6]: 10 µM
- LC50 (concentration killing 50% of cells) [6]: 39.8 µM
- TGI [6]: 20.4 µM

SMILES: Cc1nn2c(/C=C3/C(=O)Nc4ccccc43)c(-c3ccc(Cl)cc3)nc2s1
- GI50 [1]: 3.24 µM
- LC50 [1, 8]: 38.9 µM
- GI50 [1, 7]: 3.24 µM
- TGI [1, 8]: 16.6 µM
- GI [2]: 12.3 µM
- GI50 [2]: 12.3 µM
- TGI [2]: 32.4 µM
- GI (NSCLC): 19.05 µM
- GI50 (NSCLC): 19.1 µM
- TGI (NSCLC): 45.7 µM
- GI [3]: 17.78 µM
- GI50 [3]: 17.8 µM
- LC50 (concentration killing 50% of cells) [3]: 46.8 µM
- TGI [3]: 33.1 µM
- GI [4]: 18.62 µM
- GI50 [4, 8]: 18.6 µM
- TGI [4, 8]: 44.7 µM
- GI [5]: 16.98 µM
- GI50 [5]: 17 µM
- TGI [5]: 42.7 µM
- GI50 (Melanoma cell): 19.95 µM
- GI50 (Melanoma cell; [9]): 20 µM
- CC50 (Melanoma cell; [10]): 47.9 µM
- TGI (Melanoma cell; [10]): 35.5 µM
- GI (Leukemia cell): 17.78 µM
- GI50 (Leukemia cell; [11]): 17.8 µM
- GI [6]: 25.7 µM
- GI50 [6]: 25.7 µM

SMILES: Cc1cn2c(/C=C3/C(=O)Nc4ccc(O)cc43)c(-c3ccc(Cl)cc3)nc2s1
- GI50 [1]: 13.18 µM
- LC50 [1, 8]: 81.3 µM
- GI50 [1, 7]: 13.2 µM
- TGI [1, 8]: 35.5 µM
- GI [2]: 15.14 µM
- GI50 [2]: 15.1 µM
- LC50 [2]: 79.4 µM
- TGI [2]: 50.1 µM
- GI (NSCLC): 16.6 µM
- GI50 (NSCLC): 16.6 µM
- LC50 (NSCLC): 91.2 µM
- TGI (NSCLC): 55 µM
- GI [3]: 15.14 µM
- GI50 [3]: 15.1 µM
- LC50 (concentration killing 50% of cells) [3]: 87.1 µM
- TGI [3]: 50.1 µM
- GI [4]: 24.55 µM
- GI50 [4, 8]: 24.5 µM
- TGI [4, 8]: 75.9 µM
- GI [5]: 15.85 µM
- GI50 [5]: 15.8 µM
- LC50 [5]: 95.5 µM
- TGI [5]: 56.2 µM
- GI50 (Melanoma cell): 15.14 µM
- GI50 (Melanoma cell; [9]): 15.1 µM
- CC50 (Melanoma cell; [10]): 89.1 µM
- TGI (Melanoma cell; [10]): 57.5 µM
- GI (Leukemia cell): 12.59 µM
- GI50 (Leukemia cell; [11]): 12.6 µM
- LC50 (concentration killing 50% of cells) (Leukemia cell; [11]): 95.5 µM
- TGI (Leukemia cell; [11]): 38.9 µM
- GI [6]: 13.8 µM
- GI50 [6]: 13.8 µM
- LC50 (concentration killing 50% of cells) [6]: 89.1 µM
- TGI [6]: 44.7 µM
